From paper PMC4097887 (Journal of medicinal chemistry, 2008)
Marks after values point to notes of the source that are not given here.

Key:
KG-1 AML cells [1] = assay: KG-1 proliferation inhibition; format: cell-based, human
Method in brief: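 KG-1 cells in medium with 5% FBS attached overnight and were then exposed to test compound in Me2SO or to Me2SO alone (final 0.1%) for the indicated time. Cells were harvested and counted with a hemocytometer in triplicate wells. Proliferation inhibition is given as IC50 and as percent inhibition at the highest concentration tested.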

[2] = system: human microvascular endothelial (HMVE) cells; assay: HMVE cell growth inhibition; format: cell-based; settings: 0.5 μM
AML animal model = settings: cited from earlier work
[3] = doses found to induce cancer cell apoptosis in vitro; cited from earlier work
[4] = system: IGROV ovarian cancer cells; settings: at antiproliferative IC80 value, propidium iodide staining; cited from earlier work
KG-1 AML cells [5] = assay: KG-1 cell apoptosis; format: cell-based, human
Method in brief: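 Cells in medium with 5% FBS attached overnight, then exposed to test compound in Me2SO or to Me2SO alone (final 0.1%). Exposure was 24 h for HL-60R and 48 h for KG-1. Apoptotic cells were scored by acridine orange staining on at least three replicates and expressed as percent apoptosis.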

[6] = system: DU-145, MDA-MB-231 and H292 cancer cell lines; assay: Proliferation inhibition of the three solid tumor cell lines; format: cell-based, human
Method in brief: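 DU-145, MDA-MB-231 and H292 cells attached for 24 h and were then treated for 72 h with test compound in Me2SO or with vehicle alone (final Me2SO 0.1%). Medium and compound were replaced at 48 h. Viable cells were measured by tetrazolium (MTS-type) reduction in triplicate per concentration, and IC50 values were calculated from these counts.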

[7] = biological target: T1, recombinant human small heterodimer partner (SHP) (Homo sapiens, UniProt Q15466); settings: cited from earlier work
T1 sequence (Q15466 1-257): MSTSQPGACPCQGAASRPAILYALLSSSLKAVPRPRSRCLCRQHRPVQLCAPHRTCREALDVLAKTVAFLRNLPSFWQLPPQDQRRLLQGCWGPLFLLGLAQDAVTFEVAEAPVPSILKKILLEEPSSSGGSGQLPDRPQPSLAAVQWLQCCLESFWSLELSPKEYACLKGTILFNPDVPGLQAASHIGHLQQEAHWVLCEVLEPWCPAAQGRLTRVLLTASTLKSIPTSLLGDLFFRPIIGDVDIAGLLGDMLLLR

SMILES: CC(=O)Nc1ccc(-c2ccc(/C=C/C(=O)O)cc2Cl)cc1C12CC3CC(CC(C3)C1)C2 [compound 2]
- further reduction of KG-1 antiproliferative activity relative to 3 (KG-1 AML cells [1]; 5.0 μM): 50%

SMILES: CC(C)(C)c1cc(-c2ccc3cc(C(=O)O)ccc3c2)ccc1O [compound 21]
- reduction of HMVE cell growth inhibition relative to 13 [2]: 7 fold

SMILES: O=C(O)/C=C/c1ccc(-c2ccc(F)cc2)c(Cl)c1 [compound 5]
- % inhibition of KG-1 proliferation at highest concentration evaluated (KG-1 AML cells [1]; 5 μM, 48 h): 0%

SMILES: O=C(O)/C=C/c1ccc(-c2ccc(O)c(C34CC5CC(CC(C5)C3)C4)c2)c(Cl)c1 [compound 1, (E)-4-[3′-(1-adamantyl)-4′-hydroxyphenyl]-3-chlorocinnamic acid]
- survival in an AML animal model (AML animal model): extension of survival

SMILES: CC(C)(C)C#Cc1cc(-c2ccc(/C=C/C(=O)O)cc2Cl)ccc1O [compound 6]
- KG-1 antiproliferative activity as fraction of that of 1 (KG-1 AML cells [1]; 5.0 μM): approximately one-third

SMILES: O=C(O)c1ccc2cc(-c3cccc(C45CC6CC(CC(C6)C4)C5)c3)ccc2c1 [compound 18]
- HMVE cell growth inhibition at 72 h (%) ([2]; 72 h (Table 1)): moderate

SMILES: O=C(O)/C=C/c1ccc(-c2ccc(O)c(C34CC5CC(CC(C5)C3)C4)c2)cc1 [compound 15, (E)-4-[3′-(1-adamantyl)-4′-hydroxyphenyl]cinnamic acid]
- adverse systemic effects in mice [3]: produced adverse systemic effects
- apoptosis induced in ovarian cancer cell line [4]: 50%

SMILES: Nc1ccc(-c2ccc(/C=C/C(=O)O)cc2Cl)cc1C12CC3CC(CC(C3)C1)C2 [compound 3]
- weakening of KG-1 apoptosis induction relative to 1 (KG-1 AML cells [5]; 1.0 μM): 67%
- weakening of KG-1 apoptosis induction relative to 1 (KG-1 AML cells [5]; 5.0 μM): 27%
- KG-1 apoptosis at 48 h (%) (KG-1 AML cells [5]; 5.0 μM): 40 ^j %
- increase of IC50 for KG-1 proliferation inhibition compared to 1 (KG-1 AML cells [1]): ~3.6 fold
- calculated IC50 values higher than those of 1, three solid tumor cell lines [6]: 3–4 fold

SMILES: O=C(O)/C=C/c1ccc(-c2ccc(O)c(C34CC5CC(CC3C5)C4)c2)c(Cl)c1 [compound 8]
- KG-1 apoptotic activity as % of that exhibited by 1 (KG-1 AML cells [5]; 5.0 μM): 31%
- KG-1 apoptosis at 48 h (%) (KG-1 AML cells [5]; 5.0 μM): 16 ^j %
- KG-1 proliferation inhibition relative to 1 (KG-1 AML cells [1]; 5.0 μM): 1.2 fold
- calculated IC50 values higher than those of 1, three solid tumor cell lines [6]: 10–20 fold

SMILES: O=C(O)c1ccc2cc(-c3ccc(O)c(C45CC6CC(CC(C6)C4)C5)c3)ccc2c1 [compound 13, 6-[3′-(1-adamantyl)-4′-hydroxyphenyl]-2-naphthoic acid]
- affinity of [5,5′-3H2]AHPN for recombinant human SHP [7]: low nanomolar affinity
